TMEM16A inh: mouse TMEM16A channel inhibition, primary screen; Q8BHY3; HEK293 TMEM16A/YFP iodide influx fluorescence, ionomycin; normalized B-score (activity score, 25-100; higher = stronger inhibition) at 10 µM; 310,000 tested, 1.2% active; AID 588511;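 active means ratio plate-corrected score three or more library SD toward inhibition, starting fluorescence score within five deviations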;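 further: score derived from kinetic fluorescence span divided by baseline fluorescence per well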
MC4R antagonist: antagonists of human melanocortin 4 receptor (MC4R). P32245. MC4R-expressing cells, MTII-stimulated cAMP, LANCE TR-FRET. inhibition, % at 6.5 µM. 360,000 tested, 0.48% active. AID 540295;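 active means inhibition above its plate's cutoff, the mean of tested wells on that plate plus 3 SD, cut at about 29% in these data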;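 further: 0% = Melanotan II alone and 100% = Melanotan II plus saturating MCL0020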
Target sequence (P32245 whole entry, looked up): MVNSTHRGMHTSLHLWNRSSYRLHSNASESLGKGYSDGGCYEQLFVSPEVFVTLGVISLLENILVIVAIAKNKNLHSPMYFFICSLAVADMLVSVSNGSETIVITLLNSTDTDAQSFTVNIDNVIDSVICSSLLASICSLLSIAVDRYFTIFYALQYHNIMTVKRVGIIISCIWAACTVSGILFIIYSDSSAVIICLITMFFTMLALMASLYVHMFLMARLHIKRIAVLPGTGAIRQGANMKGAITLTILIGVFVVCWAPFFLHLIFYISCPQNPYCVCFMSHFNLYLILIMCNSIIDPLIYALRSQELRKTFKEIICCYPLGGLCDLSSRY
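Material: U2OS-MC4R stable cell line | Reagent: Melanotan II challenge after compound preincubation | Doses: One concentration, 6.5 µM nominal | Incubation: 30-min compound preincubation, 1-h Melanotan II challenge, 1-h detection, room temperature | Signal: TR-FRET cAMP assay | Replicates: One well per compound, no replicates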
CSC inhib: blocks cancer stem cells. AID 2717. cancer stem cell-like cells viability, luminescence. inhibition, % at 7.5 µM. 300,000 tested, 1.1% active; in the data active means inhibition above about 75%; tested in HMLE shEcad cells
ANO1 activ: activates or potentiates the mouse TMEM16A chloride channel; Q8BHY3; HEK293 TMEM16A/YFP-H148Q/I152L, iodide quench fluorescence; stronger effect = lower value; B-score at 10 µM; 340,000 tested, 0.3% active; AID 623877;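 active means fluorescence-ratio B-score plate-corrected deviation score at least 3 library SD below zero, with starting fluorescence score within 5 deviations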;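 further: channel opened by trigger with iodide after compound preincubation; score built on the fluorescence ratio of max minus min over baseline; more negative score means more quench and so TMEM16A activation or potentiation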
MC4R barr agon: activates human MC4R beta-arrestin recruitment; 360,000 tested, 0.98% active; activation, % at 8.9 µM; U2OS MC4R beta-arrestin complementation, luminescence; percent of melanotan II response, DMSO zero;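 active means activation above a per-plate cutoff, the mean activation of sample wells on that plate plus 3 SD, cut at about 8% in these data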
Beta cell apopt: blocks beta cell apoptosis; INS-1E cytokine-induced death, ATP luminescence, 48 h; percent of positive-control rescue, neutral wells zero; protection from apoptosis, % (no concentration beside the values); 300,000 tested, 0.8% active;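 active means Every replicate reaches about 75%, or at least half do and their mean reaches it too, limit read from the data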;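 further: 0% = cytokine-treated negative control wells and 100% = positive control rescue; higher means more ATP so stronger rescue from cytokine killing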
An asterisk follows results filed as active; i = inactive; x = no result shown. Rows were chosen to be rich in hits. Some 3.8% of all compounds tested hit in one or more screens of this group.

SMILES	TMEM16A inh	MC4R antagonist	CSC inhib	ANO1 activ	MC4R barr agon	Beta cell apopt
COc1ccc(N/N=C/c2c(O)n(-c3ccc(C)c(C)c3)c(=O)[nH]c2=O)cc1	i	-4	117*	i	1	-7
O=C(/C=C/c1ccc(Cl)cc1)NC(=S)N1C[C@H]2C[C@H](C1)c1cccc(=O)n1C2	i	12	-7	i	-1	2
Cc1ccc(C[n+]2c(-c3ccc(C)cc3)cc(-c3ccc(C)cc3)cc2-c2ccc(C)cc2)cc1	100*	2	-5	i	56*	118*
CCCCn1c(O)c(C(C)=NCC2CCCO2)c(=O)[nH]c1=O (centres undefined)	i	2	6	i	-2	-15
CCCCn1c(O)c(C(=O)/C=C/c2ccc3c(c2)OCO3)c(=O)[nH]c1=O	i	1	-6	i	0	x
CCOC(=O)c1c(C)[nH]c(C)c1C(=O)C(Cc1ccccc1)N(C)C (centres undefined)	i	1	-3	i	1	-2
Cc1ccc(N2C(=O)NC(=O)/C(=C\c3ccoc3)C2=O)cc1	i	6	-9	-4.6*	-3	x
O=C1NC(=S)N(c2ccc(F)cc2)C(=O)/C1=C\c1ccoc1	x	-7	x	i	-1	x
Cc1nc2c(=O)n(C)c(=O)nc-2n(C)n1	i	-16	2	i	0	106*
Clc1ccc(CO/N=C(\Cn2ccnc2)c2ccc(Cl)cc2Cl)c(Cl)c1	i	x	103*	x	x	88*
COc1ccc(N/N=C/c2c(O)n(-c3cccc(C)c3)c(=O)[nH]c2=O)cc1	i	2	95*	i	1	-10
CCCC/C(C)=C/[C@@H](NP(=O)(c1ccccc1)c1ccccc1)c1ccccc1	i	2	114*	i	0	4
Cc1ccccc1-[n+]1c(-c2ccccc2)cc(-c2ccccc2)cc1-c1ccccc1	100*	2	27	i	1	100*
CCN(CCO)c1ccc(N=Cc2c(O)n(C)c(=S)[nH]c2=O)cc1	i	-26	-6	-10*	0	-9
O=C1C(=O)c2ccccc2-c2ccccc21	i	-26	107*	i	-1	121*
Cc1c(O)ccc(C(=O)CN2CC(C)OC(C)C2)c1O (centres undefined)	i	1	-9	i	-1	-7
ON1C2CCCCC2N(O)C1c1ccccc1F (centres undefined)	i	-1	-8	i	-2	0
O=C1CN=C(c2ccccc2)c2cc(Br)ccc2N1	i	2	-6	i	0	-10
Cn1c(=O)c2c(nc(N/N=C/c3c(O)n(C4CCCCC4)c(=S)[nH]c3=O)n2C)n(C)c1=O	i	-6	-6	i	1	-2
CCC(=NCc1ccc(F)cc1)c1c(O)n(C)c(=O)n(C)c1=O	100*	1	0	i	1	11
Cc1ccc(N2C(=O)NC(=O)/C(=C\C=C\c3ccco3)C2=O)cc1C	i	8	53	i	-4	97*
NS(=O)(=O)c1ccc(N=Cc2c(O)n(C3CCCCC3)c(=O)n(C3CCCCC3)c2=O)cc1	i	2	90*	i	0	1
CCOC(=O)COc1ccc2c(c1)c(C(C)=O)c(C)n2Cc1ccccc1	i	-1	-3	-5.5*	-3	-3
N[C@@]1(C(=O)O)CC[C@@H](C(=O)O)C1	i	2	-3	i	-2	3
Cc1nn(Cc2ccccc2)c(C)c1C(=O)OCC(=O)NC1CCS(=O)(=O)C1 (centres undefined)	i	10	-8	i	0	-3
O=C(NCc1cccnc1)Nc1ccc([N+](=O)[O-])cc1	i	17	-1	i	-3	81*
CCOc1cc(CNCCc2c[nH]c3ccccc23)cc(Cl)c1OC	i	-3	47	i	3	11
